ChEMBL document CHEMBL3120122, “Highly potent HCV NS4B inhibitors with activity against multiple genotypes” (J Med Chem, 2014)

Tests used:
Hepatitis C virus [1] = assay: Antiviral activity against HCV Con1 expressing NS4B H94N mutant infected in human HuH7 cells assessed as inhibition of viral RNA replication after 3 days by dual-glo luciferase reporter gene assay; assay type: functional, organism-based, Hepacivirus hominis; conditions: isolate Con1, Huh-7, 72 h
Method in brief: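 Tested in the HCV genotype 1b replicon assay carrying the NS4B H94N substitution, alongside the matched 1a, 1b and 2a-JFH replicon screens.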

[2] = Lipophilicity, log D of the compound at pH 7.4 by chromatographic analysis; assay type: physicochemical; conditions: buffer
Hepatitis C virus [3] = assay: Selectivity ratio of EC50 for HCV Con1 expressing NS4B H94N mutant to EC50 for HCV Con1 expressing wild type NS4B; assay type: functional, Hepacivirus hominis, isolate Con1
Hepatitis C virus [4] = assay: Antiviral activity against HCV JFH-1 expressing NS4B infected in human HuH7 cells assessed as inhibition of viral RNA replication after 3 days by dual-glo luciferase reporter gene assay; assay type: functional, organism-based, Hepacivirus hominis; conditions: JFH-1, Huh-7, 72 h
[5] = Cytotoxicity against human HuH7 cells; assay type: cell-based, Huh-7
[6] = Displacement of tritium labeled (R)-6-cyclopropyl-4-methyl-N-(morpholin-3-ylmethyl)-8-(trifluoromethyl)quinoline-2-carboxamide from recombinant HCV genotype 1b C-terminal His6-tagged NS4B expressed in baculovirus infected insect SF9 cells after overnight incubation by scintillation proximity assay; parameters: species or system Hepatitis C virus subtype 1b
Hepatitis C virus [7] = assay: Antiviral activity against HCV H77 expressing wild type NS4B infected in human HuH7 cells assessed as inhibition of viral RNA replication after 3 days by dual-glo luciferase reporter gene assay; assay type: functional, organism-based, Hepacivirus hominis; conditions: genotype 1a H77, Huh-7, 72 h
Method in brief: (§1)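 Measured in HCV replicon assays, not infection, using genotype 1a, 1b and 2a (JFH) replicons; the read-out is inhibition of replicon replication.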

Hepatitis C virus [8] = assay: Antiviral activity against HCV Con1 expressing wild type NS4B infected in human HuH7 cells assessed as inhibition of viral RNA replication after 3 days by dual-glo luciferase reporter gene assay; assay type: functional, organism-based, Hepacivirus hominis; conditions: isolate Con1, Huh-7, 72 h; method in brief: as §1
[9] = Selectivity ratio of EC50 for HCV JFH-1 expressing NS4B to EC50 for HCV Con1 expressing wild type NS4B; assay type: functional
[10] = Intrinsic clearance in rat liver microsomes at 3 uM after 1 hr in presence of NADPH and UDP-glucuronic acid; assay type: ADME; conditions: read-out: CLH (converted)
[11] = Half life in iv dosed Sprague-Dawley rat administered as 30 mins infusion; assay type: ADME, organism-based; conditions: in vivo
Hepatitis C virus [12] = assay: Antiviral activity against HCV genotype 2b expressing full length NS4B infected in human HuH7 cells assessed as inhibition of viral RNA replication after 3 days by dual-glo luciferase reporter gene assay; assay type: functional, organism-based, Hepacivirus hominis; conditions: Huh-7, 72 h
[13] = Intrinsic clearance in human liver microsomes at 3 uM after 1 hr in presence of NADPH and UDP-glucuronic acid; assay type: ADME; conditions: read-out: CLH (converted)
[14] = Volume of distribution at steady state in iv dosed Sprague-Dawley rat administered as 30 mins infusion; assay type: ADME, organism-based; conditions: in vivo, read-out: Vdss
Hepatitis C virus [15] = assay: Antiviral activity against HCV genotype 6a expressing NS4B infected in human HuH7 cells assessed as inhibition of viral RNA replication after 3 days by dual-glo luciferase reporter gene assay; assay type: functional, organism-based, Hepacivirus hominis; conditions: Huh-7, 72 h
[16] = Oral bioavailability in Sprague-Dawley rat; assay type: ADME, organism-based; conditions: in vivo
Hepatitis C virus [17] = assay: Antiviral activity against HCV ED43 expressing NS4B infected in human HuH7 cells assessed as inhibition of viral RNA replication after 3 days by dual-glo luciferase reporter gene assay; assay type: functional, organism-based, Hepacivirus hominis; conditions: ED43, Huh-7, 72 h
[18] = Clearance in iv dosed Sprague-Dawley rat administered as 30 mins infusion; assay type: ADME, organism-based; conditions: in vivo
Hepatitis C virus [19] = assay: Antiviral activity against HCV Con1 expressing NS4B H94S mutant infected in human HuH7 cells assessed as inhibition of viral RNA replication after 3 days by dual-glo luciferase reporter gene assay; assay type: functional, organism-based, Hepacivirus hominis; conditions: isolate Con1, Huh-7, 72 h
Hepatitis C virus [20] = assay: Antiviral activity against HCV S52 expressing NS4B infected in human HuH7 cells assessed as inhibition of viral RNA replication after 3 days by dual-glo luciferase reporter gene assay; assay type: functional, organism-based, Hepacivirus hominis; conditions: S52, Huh-7, 72 h

Row | Compound | EC50 (Hepatitis C virus [1]) | chromatographic logD [2] | Ratio EC50 (Hepatitis C virus [3]) | EC50 (Hepatitis C virus [4]) | CC50 [5] | Kd [6] | EC50 (Hepatitis C virus [7]) | EC50 (Hepatitis C virus [8]) | Ratio EC50 [9] | CLint scaled at 3 µM [10] | half-life [11] | EC50 (Hepatitis C virus [12]) | CLint scaled at 3 µM [13] | Vd [14] | EC50 (Hepatitis C virus [15]) | bioavailability [16] | EC50 (Hepatitis C virus [17]) | clearance [18] | EC50 (Hepatitis C virus [19]) | EC50 (Hepatitis C virus [20])
1 | Cc1cc(-c2nnc(NCC3OCCO3)o2)nc2c(C(C)(C)C)cc(OCC(F)(F)F)cc12 | 54 nM | 3.9 | 42 | 3580 nM | 20400 nM | 31 nM | 0.9 nM | 1.3 nM | 2720 |  |  |  |  |  |  |  |  |  |  | 
2 | Cc1cc(-c2nnc(N[C@@H]3CCC[C@H](O)C3)o2)nc2c(C(C)(C)C)cc(NCC(F)(F)F)cc12 | 0.6 nM | 3.6 |  | 3 nM | 6250 nM |  | 0.08 nM | 0.09 nM | 30 | 4 mL/min/kg | 11 h | 0.6 nM | 3.67 mL/min/kg | 2.4 L/kg | 3.1 nM | 88% | 0.9 nM | 10.8 mL/min/kg | 0.34 nM | 3.7 nM
3 | Cc1cc(-c2nnc(N[C@H]3C[C@H](O)C3)o2)nc2c(C(C)(C)C)cc(OCC(F)(F)F)cc12 | 714 nM |  |  | 5220 nM | 25900 nM |  |  | 3.5 nM |  |  |  |  |  |  |  |  |  |  |  | 
4 | COc1cc(C(F)(F)F)c2nc(-c3nnc(NCC4OCCO4)o3)cc(C)c2c1 | 719 nM | 3.4 |  |  | 50000 nM |  |  | 32 nM |  |  |  |  |  |  |  |  |  |  |  | 
5 | Cc1cc(-c2nnc(NC3CCCC3)o2)nc2c(C(C)(C)C)cc(NCC(F)(F)F)cc12 | 5.2 nM | 4.6 |  | 525 nM | 15800 nM |  |  | 0.15 nM |  |  |  |  |  |  |  |  |  |  |  | 
6 | Cc1cc(-c2nnc(NC3CCCC3)o2)nc2c(C(C)(C)C)cc(OCC(F)(F)F)cc12 | 35 nM | 4.9 |  | 3030 nM |  |  |  | 0.63 nM |  |  |  |  |  |  |  |  |  |  |  | 
7 | Cc1cc(-c2nnc(NCC3OCCO3)o2)nc2c(C(F)(F)F)cc(OCC(F)(F)F)cc12 | 206 nM | 3.6 |  | 15600 nM | 26600 nM |  |  | 5 nM |  |  |  |  |  |  |  |  |  |  |  | 
8 | Cc1cc(-c2nnc(N[C@H]3C[C@](O)(C(F)F)C3)o2)nc2c(C(C)(C)C)cc(NCC(F)(F)F)cc12 | 0.74 nM | 3.7 |  | 25 nM | 5440 nM |  | 0.05 nM | 0.08 nM | 312 | 3.67 mL/min/kg | 5.2 h | 0.16 nM | 3.33 mL/min/kg | 5 L/kg |  | 25% | 0.76 nM | 14.5 mL/min/kg | 4.4 nM | 2.3 nM
9 | Cc1cc(-c2nnc(N[C@H]3C[C@](O)(C(F)F)C3)o2)nc2c(C(C)(C)C)cc(OCC(F)(F)F)cc12 | 3.4 nM | 4.1 |  | 684 nM | 6240 nM |  |  | 0.32 nM |  |  |  |  |  |  |  |  |  |  |  | 
10 | Cc1cc(-c2nnc(Nc3ccccc3)o2)nc2c(C(F)(F)F)cc(-c3ccccc3)cc12 |  | 5.6 |  | > 20000 nM | 86400 nM |  |  | 5.9 nM |  | 11.7 mL/min/kg | 2.3 h |  | 7.67 mL/min/kg | 1.8 L/kg |  |  |  | 17.5 mL/min/kg |  | 
11 | Cc1cc(-c2nnc(NCC3OCCO3)o2)nc2c(C(C)(C)C)cc(NCC(F)(F)F)cc12 | 4.3 nM | 3.6 |  | 1100 nM | 16000 nM |  |  | 0.15 nM |  |  |  |  |  |  |  |  |  |  |  | 
12 | Cc1cc(-c2nnc(N[C@H]3CCC[C@@H](O)C3)o2)nc2c(C(C)(C)C)cc(NCC(F)(F)F)cc12 |  |  |  | 201 nM |  |  |  |  |  |  |  |  |  |  |  |  |  |  |  | 
13 | Cc1cc(-c2nnc(N[C@@H]3CCC[C@H](O)C3)o2)nc2c(C(C)(C)C)cc(OCC(F)(F)F)cc12 | 5.5 nM | 4 |  | 96 nM | 20900 nM |  | 0.09 nM | 0.32 nM | 300 |  |  | 0.9 nM |  |  |  |  | 1.5 nM |  |  | 30 nM
14 | Cc1cc(-c2nnc(N[C@H]3C[C@@H](O)C3)o2)nc2c(C(C)(C)C)cc(OCC(F)(F)F)cc12 | 41 nM | 3.4 |  | 208 nM | 10800 nM |  |  | 1.3 nM |  |  |  |  |  |  |  |  |  |  |  | 
